These results are taken from ChEMBL document CHEMBL1146247, “Identification and characterization of 3-substituted pyrazolyl esters as alternate substrates for cathepsin B: the confounding effects of DTT and cysteine in biological assays” (Bioorg Med Chem Lett, 2007).

Data set [1] addresses T1, Cathepsin B (Homo sapiens, UniProt P07858). Description: Inhibition of human liver cathepsin B. In short, it runs like this:
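Enzyme activated 15 min in assay buffer (100 mM Na/K phosphate pH 6.8, 1 mM EDTA, 2 mM DTT), then incubated 1 h at room temperature with 15 µM Z-Arg-Arg-AMC and compound. Compound given as 16 2-fold dilutions, 50 µM to 1.5 nM. AMC fluorescence read at ex 355/em 460 nm. Triplicate plates gave three independent IC50 values.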

Data set [2] concerns the target T1, Cathepsin B. In words: Inhibition of human liver cathepsin B pre-incubated for 17 hrs in non-buffer solution without DTT. In short, it runs like this: (§1)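 Compound held 2, 17 or 24 h in non-buffered solution without DTT before testing. It was then assayed against 0.1 nM activated cathepsin B with 15 µM Z-Arg-Arg-AMC for 1 h at room temperature. Read-out was AMC fluorescence at ex 355/em 460 nm. IC50 came from 16 2-fold dilutions.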

The target in data set [3] is T1, Cathepsin B. In words: Inhibition of human liver cathepsin B pre-incubated for 24 hrs in buffer without DTT. The essentials:
(§2)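 Compound held 2, 17 or 24 h in phosphate assay buffer pH 6.8 lacking DTT before testing. It was then run in the standard assay: 0.1 nM activated cathepsin B, 15 µM Z-Arg-Arg-AMC, 1 h at room temperature. Read-out was AMC fluorescence at 355/460 nm. IC50 came from a 16-point 2-fold dilution curve.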

The target of data set [4] is T1, Cathepsin B. In words: Inhibition of human liver cathepsin B pre-incubated for 24 hrs in assay buffer with DTT. In short, it runs like this:
(§3)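 Compound held 2, 17 or 24 h in assay buffer (phosphate pH 6.8, with DTT) before testing. It was then incubated with 0.1 nM cathepsin B in 100 mM buffer with 2 mM DTT, 1 mM EDTA and 15 µM Z-Arg-Arg-AMC for 1 h at room temperature. Read-out was AMC fluorescence (ex 355/em 460). IC50 came from 16 2-fold dilutions.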

Data set [5] has as its target T1, Cathepsin B. Description: Inhibition of human liver cathepsin B pre-incubated for 17 hrs in buffer without DTT. In short, it runs like this: as §2
The target of data set [6] is T1, Cathepsin B. Description: Inhibition of human liver cathepsin B pre-incubated for 17 hrs in assay buffer with DTT. The essentials:
as §3

The target of data set [7] is T1, Cathepsin B. In words: Inhibition of human liver cathepsin B pre-incubated for 2 hrs in non-buffer solution without DTT. In short, it runs like this: as §1
In data set [8] the target is T1, Cathepsin B. Description: Inhibition of human liver cathepsin B pre-incubated for 2 hrs in buffer without DTT. In short, it runs like this:
as §2

The nature of data set [9]: Stability of compound in presence of cathepsin B after 15 mins. It counts as ADME. To be noted: read-out: Stability. In short, it runs like this: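 Stoichiometric incubation of ester (10 μM, 1 equiv) with activated cathepsin B (20 μM, 2 equiv) under standard assay conditions (100 mM sodium-potassium phosphate pH 6.8, 1 mM EDTA, 2 mM DTT); parallel run without enzyme. After 15 min, remaining parent and conversion to pyrazolone by-product measured by LC–MS, 6.5 min run.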

Data set [10] deals with T1, Cathepsin B. In words: Inhibition of human liver cathepsin B pre-incubated for 2 hrs in assay buffer with DTT. In short, it runs like this: as §3
In data set [11] the target is T1, Cathepsin B. Description: Inhibition of human liver cathepsin B pre-incubated for 24 hrs in non-buffer solution without DTT. The essentials: as §1

`COc1ccc(S(=O)(=O)n2nc(OC(=O)c3cccs3)cc2N)cc1` displayed a concentration for half-maximal inhibition (IC50) in data set [1] of 0.69 µM.
The same measure, in the same setting: the figure for `Cc1ccc(S(=O)(=O)n2nc(OC(=O)c3cccs3)cc2N)cc1` is 1.99 µM; for `Nc1cc(OC(=O)c2ccco2)nn1S(=O)(=O)c1ccc(F)cc1` it is 1.26 µM.
The same measure, in the same setting: the figure for `Cc1ccc(S(=O)(=O)n2nc(OC(=O)c3ccco3)cc2N)cc1` is 1.75 µM.
For `Nc1cc(OC(=O)c2cccs2)nn1S(=O)(=O)c1ccccc1`, the half-maximal inhibitory concentration (IC50) is 1.8 µM in [2]; 3.2 µM in data set [3]; more than 50 µM in data set [4]; 0.7 µM in data set [5]; 45.4 µM in data set [6]; 1.7 µM in data set [7]. The IC50 was found to be 0.25 µM in data set [1], 1.4 µM in [8], 9 µM in data set [10] and 5 µM in data set [11]. The remaining at 0.25 h in [9] was 50%.
Consider `Nc1cc(OC(=O)c2cccs2)nn1S(=O)(=O)c1ccc(F)cc1`, for which the concentration for half-maximal inhibition (IC50) in data set [1] was 0.44 µM.

The IC50 is the midpoint of a concentration-inhibition curve. Read a low IC50 as higher potency.
